Assay [1] addresses T1, Melanocortin receptor 4 (Homo sapiens, UniProt P32245). The experiment in a line: Agonist activity at human MC4R expressed in HEK293 cells assessed as increase in cAMP production at 10^-7 to 10^-12 M after 15 mins by chemiluminescent assay. The class given is functional, cell-based. The gist of the method:
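HEK293/hMC4R cells in DMEM with 10% SCS, seeded 3 days ahead. Cells pre-incubated 10 min at 37°C with 1mM IBMX, then 8 ligand concentrations given for 15 min at 37°C. Lysed 25 min at 37°C. cAMP measured by competitive chemiluminescent immunoassay (AP conjugate, anti-cAMP antibody) against a same-run standard curve, basal subtracted. Triplicate wells, 3 experiments.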

In assay [2] the target is T1, Melanocortin receptor 4. The experiment in a line: Agonist activity at of human MC4R expressed in HEK293 cells assessed as cAMP level at 10^-7 to 10^-12 M after 15 mins by chemiluminescent assay relative to 10% forskolin response. The assay is classed as functional, cell-based. The gist of the method:
(§1)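 Same cAMP immunoassay in HEK293/hMC4R cells (1mM IBMX, 15 min ligand at 37°C, basal subtracted). For each ligand, the concentration giving cAMP at 5%, 10% or 25% of the 10 μM forskolin maximum was found. Receptor occupancy there was computed as [RL] = Bmax × [L]/([L] + Kd), with Kd from the Eu-NDP-α-MSH competition binding assays.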
(cAMP levels reflect the balance of adenylyl cyclase and phosphodiesterase activity.)

The target of assay [3] is T1, Melanocortin receptor 4. As to the kind of experiment: Displacement of Eu-NDP-alpha-MSH from human MC4R expressed in HEK293 cells after 2 hrs by time resolved fluorescence assay. The assay is classed as cell-based.
The target in assay [4] is T1, Melanocortin receptor 4. As to the kind of experiment: Agonist activity at of human MC4R expressed in HEK293 cells assessed as cAMP level at 10^-7 to 10^-12 M after 15 mins by chemiluminescent assay relative to 5% forskolin response. The assay is classed as functional, cell-based. In short, it runs like this: as §1

The source made the active and inactive calls. The calls are words filed in the database; no cut-off is given here.

T1 sequence (P32245 whole entry): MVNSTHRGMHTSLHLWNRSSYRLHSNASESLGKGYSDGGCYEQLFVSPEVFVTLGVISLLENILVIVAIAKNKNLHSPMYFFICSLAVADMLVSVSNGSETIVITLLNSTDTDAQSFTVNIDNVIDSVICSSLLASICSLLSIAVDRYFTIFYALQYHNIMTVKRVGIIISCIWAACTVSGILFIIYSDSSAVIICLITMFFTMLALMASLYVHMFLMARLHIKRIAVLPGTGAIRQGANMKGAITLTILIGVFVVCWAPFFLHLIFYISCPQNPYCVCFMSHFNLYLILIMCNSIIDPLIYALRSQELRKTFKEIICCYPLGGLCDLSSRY

Regarding `C#CCCCC(=O)N[C@@H](Cc1cnc[nH]1)C(=O)N[C@H](Cc1ccccc1)C(=O)N[C@@H](CCCNC(=N)N)C(=O)N[C@@H](Cc1c[nH]c2ccccc12)C(=O)Nc1cn(CC(=O)NCCCC(CCCNC(=O)Cn2cc(NC(=O)[C@H](Cc3c[nH]c4ccccc34)NC(=O)[C@H](CCCNC(=N)N)NC(=O)[C@@H](Cc3ccccc3)NC(=O)[C@H](Cc3cnc[nH]3)NC(=O)CCC#C)nn2)(NC(=O)CNC(C)=O)C(=O)NCCC(N)=O)nn1` (some centres not stated), the result in assay [1] was Active. Besides, the figures for the Activity in assay [2] and in assay [4] were 45000 pmol and 12000 pmol, respectively. Moreover, the IC50 (in general, the concentration needed to halve the response being measured) in assay [3] is 310 nM.

On to `C#CCCCC(=O)N[C@@H](Cc1cnc[nH]1)C(=O)N[C@H](Cc1ccccc1)C(=O)N[C@@H](CCCNC(=N)N)C(=O)N[C@@H](Cc1c[nH]c2ccccc12)C(=O)Nc1cn(CC(=O)NCCCC(CCCNC(=O)Cn2cc(NC(=O)[C@H](Cc3c[nH]c4ccccc34)NC(=O)[C@H](CCCNC(=N)N)NC(=O)[C@@H](Cc3ccccc3)NC(=O)[C@H](Cc3cnc[nH]3)NC(=O)CCC#C)nn2)(NC(=O)CNC(=O)Cn2cc(NC(=O)[C@H](Cc3c[nH]c4ccccc34)NC(=O)[C@H](CCCNC(=N)N)NC(=O)[C@@H](Cc3ccccc3)NC(=O)[C@H](Cc3cnc[nH]3)NC(=O)CCC#C)nn2)C(=O)NCCC(N)=O)nn1` (some centres not stated), for which, in assay [1], the result was Active. Besides, the Activity in assay [2] was found to be 75000 pmol; in assay [4] it was 14000 pmol.

These data come from ChEMBL document CHEMBL1833902, “Design, synthesis, and biological studies of efficient multivalent melanotropin ligands: tools toward melanoma diagnosis and treatment” (J Med Chem, 2011).
